Test results as given in ChEMBL document CHEMBL5678815 (Clin Cancer Res, 2017).
Calls of active or inactive are those of the source. No cut-off for these calls is given here.

Tests used:
Splenocyte [1] = experiment: In vivo inhibition of BCR signaling in female […] mouse assessed as CD69 expression at 2.9 mg/kg, po administered and measured after stimulation with anti-IgM for 18 h by flow cytometry analysis; assay type: functional, organism-based
Summary of the method: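 Female C57BL/6 mice (5/group/dose) were gavaged orally with vehicle or drug at 0.1–30 mg/kg, and spleens were harvested after 3 h. Splenocytes were stimulated with anti-IgM at 10μg/mL for 18 h at 37°C in 5% CO2, then Fc-blocked and stained for CD19 and CD69, with 7-AAD marking dead cells. CD69 on CD19+ B-cells was read by flow cytometry, acquiring >5,000 gated CD19+ cells.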

Splenocyte [2] = experiment: In vivo inhibition of BCR signaling in female […] mouse assessed as change in CD86 expression at 25 mg/kg, po administered and measured after stimulation with anti-IgM for 18 h by flow cytometry analysis; assay type: functional, organism-based
Summary of the method: (§1)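 Female C57BL/6 mice (5/group) received vehicle or 25 mg/kg drug by oral gavage at time zero, with spleens taken at time points from 3 to 24 h. Splenocytes were stimulated ex vivo with goat anti-mouse IgM at 10μg/mL for 18 h at 37°C in 5% CO2, then Fc-blocked and stained for CD19 plus CD69, CD86 or phospho-S6(S235/236), with 7-AAD to exclude dead cells. Read-out was flow cytometry on >5,000 gated CD19+ cells, compared with vehicle.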

Splenocyte [3] = experiment: In vivo inhibition of BCR signaling in female […] mouse assessed as change in phospho-S6 expression at 25 mg/kg, po administered and measured after stimulation with anti-IgM for 18 h by flow cytometry analysis; assay type: functional, organism-based; summary of the method: as §1
[4] = In vivo inhibition of BCR signaling in female […] mouse assessed as B-cell function at 25 mg/kg, po administered for 24 hrs and measured after stimulation with anti-IgM for 18 h by flow cytometry analysis relative to control; assay type: functional, Splenocyte; set-up: scale not given: the % may be the effect or the level left; summary of the method: as §1

C=CC(=O)N1CCC[C@@H](n2nc(-c3ccc(Oc4ccccc4)cc3)c3c(N)ncnc32)C1 [IBRUTINIB]
Activity (Splenocyte [1]): Active | Activity (Splenocyte [2]): Active | Activity (Splenocyte [3]): Active | Activity [4]: ~70%
